Experimental data taken from ChEMBL document CHEMBL1124850, “Synthesis and antibacterial activity of thiazolo-, oxazolo-, and imidazolo[3,2-a][1,8]naphthyridinecarboxylic acids” (J Med Chem, 1990).
Values after ≈ are worked out from the molar mass of the structure shown.

Columns and labels:
[1] = system: Staphylococcus aureus; assay: Activity against Staphylococcus aureus (IID 803); format: functional
Method in brief: (§1)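 Agar dilution MIC: serial 2-fold dilutions in Mueller-Hinton agar, inoculum about 10^6 CFU/mL, incubated at 37 °C for 18 h. The MIC is the lowest concentration that prevents visible bacterial growth.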

[2] = system: Bacillus subtilis; assay: Activity against Bacillus subtilis (ATCC 6633); format: functional; method in brief: as §1
[3] = system: Enterococcus faecalis; assay: Activity against Streptococcus faecalis (IID 682); format: functional; method in brief: as §1
[4] = system: Klebsiella aerogenes; assay: Activity against Enterobacter aerogenes (ATCC 13048); format: functional; method in brief: as §1
[5] = system: Pseudomonas aeruginosa; assay: Activity against Pseudomonas aeruginosa (E-2); format: functional; method in brief: as §1
[6] = system: Escherichia coli; assay: Activity against Escherichia coli (KC-14); format: functional; method in brief: as §1
[7] = system: Staphylococcus epidermidis; assay: Activity against Staphylococcus epidermidis (IAM 1296); format: functional; method in brief: as §1
[8] = system: Staphylococcus aureus; assay: Activity against Staphylococcus aureus (FDA207PJC-1); format: functional; method in brief: as §1
[9] = system: Nucleic Acid; assay: Inhibitory effect on DNA gyrase supercoiling activity from Escherichia coli K-12 C600; format: functional
[10] = system: Acinetobacter calcoaceticus; assay: Activity against Acinetobacter calcoaceticus (AC54); format: functional; method in brief: as §1
[11] = system: Klebsiella pneumoniae; assay: Activity against Klebsiella pneumoniae (PCI-602); format: functional; method in brief: as §1
[12] = system: Pseudomonas cepacia (Burkholderia cepacia); assay: Activity against Pseudomonas cepacia (IID-1341)
[13] = system: Escherichia coli; assay: Activity against Escherichia coli (K-12 C600); format: functional; method in brief: as §1
[14] = system: Burkholderia cepacia; assay: Activity against Pseudomonas cepacia (IID-1341); format: functional; method in brief: as §1

SMILES | MIC [1] [µg/mL] | MIC [2] [µg/mL] | MIC [3] [µg/mL] | MIC [4] [µg/mL] | MIC [5] [µg/mL] | MIC [6] [µg/mL] | MIC [7] [µg/mL] | MIC [8] [µg/mL] | IC50 [9] [µg/mL] | MIC [10] [µg/mL] | MIC [11] [µg/mL] | MIC [12] [µg/mL] | MIC [13] [µg/mL] | MIC [14] [µg/mL]
CC1COc2c(C(=O)O)c(=O)c3cc(F)c(N4CCN(C)CC4)nc3n21 (centres undefined) | 12.5 (≈ 34.5 µM) | 3.13 (≈ 8.64 µM) | > 25 | 6.25 (≈ 17.2 µM) | > 25 | 6.25 (≈ 17.2 µM) | > 25 | 12.5 (≈ 34.5 µM) | 6.11 (≈ 16.9 µM) | > 25 | 0.78 (≈ 2.15 µM) | > 25 | 12.5 (≈ 34.5 µM) | 
CN1CCN(c2nc3c(cc2F)c(=O)c(C(=O)O)c2n3CCN2C)CC1 | 100 (≈ 277 µM) | 25 (≈ 69.2 µM) | 100 (≈ 277 µM) | 50 (≈ 138 µM) | 100 (≈ 277 µM) | 50 (≈ 138 µM) | 100 (≈ 277 µM) | 100 (≈ 277 µM) | > 25 | 100 (≈ 277 µM) | 6.25 (≈ 17.3 µM) |  | 50 (≈ 138 µM) | 100 (≈ 277 µM)
CC1COc2c(N3CCN(C)CC3)c(F)cc3c(=O)c(C(=O)O)cn1c23 (centres undefined) [OFLOXACIN] | 0.39 (≈ 1.08 µM) | 0.1 (≈ 0.277 µM) | 1.56 (≈ 4.32 µM) | 0.1 (≈ 0.277 µM) | 1.56 (≈ 4.32 µM) | 0.1 (≈ 0.277 µM) | 0.78 (≈ 2.16 µM) | 0.39 (≈ 1.08 µM) | 0.59 (≈ 1.63 µM) | 0.39 (≈ 1.08 µM) | 0.05 (≈ 0.138 µM) |  | 0.2 (≈ 0.553 µM) | 6.25 (≈ 17.3 µM)

More lines, in order of falling MIC [1], values ahead:

MIC [1] [µg/mL] | MIC [2] [µg/mL] | MIC [3] [µg/mL] | MIC [4] [µg/mL] | MIC [5] [µg/mL] | MIC [6] [µg/mL] | MIC [7] [µg/mL] | MIC [8] [µg/mL] | IC50 [9] [µg/mL] | MIC [10] [µg/mL] | MIC [11] [µg/mL] | MIC [12] [µg/mL] | MIC [13] [µg/mL] | MIC [14] [µg/mL] | SMILES
0.78 (≈ 2.44 µM) | 0.2 (≈ 0.624 µM) | 3.13 (≈ 9.77 µM) | 0.2 (≈ 0.624 µM) | 1.56 (≈ 4.87 µM) | 0.2 (≈ 0.624 µM) | 3.13 (≈ 9.77 µM) | 0.78 (≈ 2.44 µM) |  | 3.13 (≈ 9.77 µM) | 0.1 (≈ 0.312 µM) |  | 0.2 (≈ 0.624 µM) | 6.25 (≈ 19.5 µM) | CCn1cc(C(=O)O)c(=O)c2cc(F)c(N3CCNCC3)nc21 [ENOXACIN]
0.39 (≈ 1.07 µM) | 0.1 (≈ 0.274 µM) | 6.25 (≈ 17.2 µM) | 0.2 (≈ 0.549 µM) | 1.56 (≈ 4.28 µM) | 0.2 (≈ 0.549 µM) | 1.56 (≈ 4.28 µM) | 0.39 (≈ 1.07 µM) | 0.52 (≈ 1.43 µM) | 0.39 (≈ 1.07 µM) | 0.05 (≈ 0.137 µM) |  | 0.2 (≈ 0.549 µM) | 3.13 (≈ 8.59 µM) | CN1CCN(c2nc3c(cc2F)c(=O)c(C(=O)O)c2n3CCS2)CC1
